Measured values: ChEMBL document CHEMBL4622988, “Elucidation of Mechanism for Ligand Efficacy at Leukotriene B4 Receptor 2 (BLT2)” (ACS Med Chem Lett, 2020)
pKd: −log10 of the molar value. The source made the active and inactive calls. No cut-off for these calls is given here.

Legend:
CHO-K1 [1] = experiment: Agonist activity at HA-epitope tagged human BLT2 Y271A mutant expressed in CHOK1 cells assessed as induction of chemotactic motility at 100 nM incubated for 2 hrs by hematoxylin and eosin staining based optical microscopic method; type: cell-based
Outline: (§1)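 CHO cells were transfected with wild-type BLT2, the Y271A mutant or the Y271A/N275A double mutant, then exposed to agonist to induce chemotactic motility. Migrating cells were fixed and stained with hematoxylin/eosin for counting.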

CHO-K1 [2] = experiment: Agonist activity at HA-epitope tagged human BLT2 Y271A/N275A double mutant expressed in CHOK1 cells assessed as induction of chemotactic motility at 100 nM incubated for 2 hrs by hematoxylin and eosin staining based optical microscopic method; type: cell-based; outline: as §1
[3] = target: T1, Leukotriene B4 receptor 2 (Homo sapiens) (UniProt Q9NPC1); experiment: Agonist activity at HA-epitope tagged human BLT2 expressed in CHOK1 cells assessed as induction of chemotactic motility at 100 nM incubated for 2 hrs by hematoxylin and eosin staining based optical microscopic method; type: cell-based; details: CHO-K1; outline: as §1
T1 sequence (whole entry): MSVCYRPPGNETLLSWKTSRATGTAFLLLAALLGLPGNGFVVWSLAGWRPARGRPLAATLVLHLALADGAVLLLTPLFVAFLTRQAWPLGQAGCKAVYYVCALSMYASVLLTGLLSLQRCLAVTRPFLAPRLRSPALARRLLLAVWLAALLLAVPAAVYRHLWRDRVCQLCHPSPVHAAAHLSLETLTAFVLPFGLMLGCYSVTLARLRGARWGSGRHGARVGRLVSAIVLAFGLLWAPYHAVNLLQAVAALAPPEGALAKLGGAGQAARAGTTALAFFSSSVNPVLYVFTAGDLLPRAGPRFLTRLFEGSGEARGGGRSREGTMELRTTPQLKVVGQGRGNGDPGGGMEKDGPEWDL

[4] = target: T1, Leukotriene B4 receptor 2 (Homo sapiens); experiment: Agonist activity at HA-epitope tagged human BLT2 expressed in CHOK1 cells assessed as induction of chemotactic motility at 300 nM incubated for 2 hrs by hematoxylin and eosin staining based optical microscopic method; type: cell-based; details: CHO-K1; outline: as §1
CHO-K1 [5] = experiment: Agonist activity at HA-epitope tagged human BLT2 Y271A mutant expressed in CHOK1 cells assessed as induction of chemotactic motility at 300 nM incubated for 2 hrs by hematoxylin and eosin staining based optical microscopic method; type: cell-based; outline: as §1
CHO-K1 [6] = experiment: Agonist activity at HA-epitope tagged human BLT2 Y271A/N275A double mutant expressed in CHOK1 cells assessed as induction of chemotactic motility at 300 nM incubated for 2 hrs by hematoxylin and eosin staining based optical microscopic method; type: cell-based; outline: as §1
[7] = target: T2, Leukotriene B4 receptor 2 (Homo sapiens, UniProt Q9NPC1); experiment: Displacement of [3H]LTB4 from HA-epitope tagged human BLT2 expressed in CHOK1 cells incubated for 60 mins by liquid scintillation counting method; type: cell-based, CHO-K1
T2 sequence (Q9NPC1 whole entry): T1 sequence (whole entry)
Outline: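 Competition binding: test ligand competed with 3H-LTB4 for binding to membranes prepared from cells expressing BLT2.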

## CCCCC[C@H](O)/C=C/C=C/C/C=C\CCCC(=O)O
CHO-K1 [1]
  Activity: inactive
CHO-K1 [2]
  Activity: inactive
[3]
  Activity: Active

## CCCCC/C=C\C[C@@H](O)/C=C/C=C/C=C\[C@@H](O)CCCC(=O)O
[4]
  Activity: Active
CHO-K1 [5]
  Activity: Active
CHO-K1 [6]
  Activity: inactive

## CCCCC(=O)N(Cc1ccc(-c2ccccc2C(=O)O)cc1)c1ccccc1
CHO-K1 [1]
  Activity: inactive
CHO-K1 [2]
  Activity: inactive
[7]; read-out: Kd
  pKd: 7.83
[3]
  Activity: Active

## CCCCC(=O)N(Cc1ccc(-c2ccccc2C)cc1)c1ccccc1
[7]; cho-k1
  Kd: Not Active

## CCCCC/C=C\C[C@H](O)/C=C/C=C\C/C=C\CCCC(=O)O
[4]
  Activity: Active
CHO-K1 [5]
  Activity: Active
CHO-K1 [6]
  Activity: inactive
